Experimental data reported in article PMC2193282 (The Journal of Experimental Medicine, 2000).

Tested on: epidermal Langerhans cells
Assay: Langerhans cell migration assay
Assay type: in vivo, BALB/c mice
Details: 24 h after topical application of 0.5% DNFB on ear (Fig. 5 A)
Outline: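 Ears were harvested 24 h later. Epidermal sheets were separated (0.5 M ammonium thiocyanate, 20 min, 37°C), acetone-fixed and stained with FITC anti-IA mAb 2G9. IA+ cells were counted at ×400 in 10 fields/sample; 5–15 mice/group.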

In the case of O=[N+]([O-])c1ccc(F)c([N+](=O)[O-])c1 [DNFB, dinitrofluorobenzene], the “reduction of epidermal Langerhans cell density” value is reported as ~35%.
